What all share (assay type): tissue-based
The target in test [1] is Monoglyceride lipase (Mus musculus) (UniProt O35678). The test can be described thus: Inhibition of MAGL in mouse brain at 0.01 to 100 uM treated for 30 mins by SDS-PAGE using rhodamine-tagged FP probe. The essentials: (§1)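 Mouse brain membrane proteome preincubated with inhibitor across 0.01-100 μM for 30 min. A rhodamine-tagged fluorophosphonate probe (FP-Rh) was then added for 60 min. Samples were resolved by SDS-PAGE, and probe labeling of each hydrolase band was read by in-gel fluorescence scanning.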
Sequence of Monoglyceride lipase (Mus musculus) (O35678 whole entry): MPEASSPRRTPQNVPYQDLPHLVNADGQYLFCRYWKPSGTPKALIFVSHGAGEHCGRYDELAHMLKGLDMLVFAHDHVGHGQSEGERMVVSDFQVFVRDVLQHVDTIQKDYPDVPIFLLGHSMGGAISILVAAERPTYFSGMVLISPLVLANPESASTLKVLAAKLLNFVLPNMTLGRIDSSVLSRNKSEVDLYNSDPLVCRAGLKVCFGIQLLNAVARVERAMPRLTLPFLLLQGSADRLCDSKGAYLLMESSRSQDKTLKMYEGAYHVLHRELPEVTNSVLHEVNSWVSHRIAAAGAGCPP

The target of test [2] is T1, Phosphatidylserine lipase ABHD16A (Mus musculus) (UniProt Q9Z1Q2).
T1 sequence (whole entry): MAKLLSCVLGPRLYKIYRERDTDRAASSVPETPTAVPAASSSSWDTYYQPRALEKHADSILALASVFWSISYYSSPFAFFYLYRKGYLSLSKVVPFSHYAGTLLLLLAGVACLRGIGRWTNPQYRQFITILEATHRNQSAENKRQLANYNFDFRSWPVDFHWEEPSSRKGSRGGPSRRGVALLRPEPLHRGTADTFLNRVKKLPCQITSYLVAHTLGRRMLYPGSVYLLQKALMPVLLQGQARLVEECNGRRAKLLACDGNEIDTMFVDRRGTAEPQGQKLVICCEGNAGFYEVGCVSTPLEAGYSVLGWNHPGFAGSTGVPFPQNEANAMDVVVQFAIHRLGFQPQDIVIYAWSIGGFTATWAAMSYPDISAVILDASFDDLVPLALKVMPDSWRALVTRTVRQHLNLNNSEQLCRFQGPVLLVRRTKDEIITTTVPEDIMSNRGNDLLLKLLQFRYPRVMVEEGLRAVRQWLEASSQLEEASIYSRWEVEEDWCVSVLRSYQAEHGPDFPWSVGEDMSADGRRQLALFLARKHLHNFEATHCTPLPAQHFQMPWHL
Kind of test: Inhibition of BAT5 in mouse brain at 0.01 to 100 uM treated for 30 mins by SDS-PAGE using rhodamine-tagged FP probe. The essentials:
as §1

Test [3] addresses T2, Lysophosphatidylserine lipase ABHD12 (Mus musculus) (UniProt Q99LR1).
T2 sequence (whole entry): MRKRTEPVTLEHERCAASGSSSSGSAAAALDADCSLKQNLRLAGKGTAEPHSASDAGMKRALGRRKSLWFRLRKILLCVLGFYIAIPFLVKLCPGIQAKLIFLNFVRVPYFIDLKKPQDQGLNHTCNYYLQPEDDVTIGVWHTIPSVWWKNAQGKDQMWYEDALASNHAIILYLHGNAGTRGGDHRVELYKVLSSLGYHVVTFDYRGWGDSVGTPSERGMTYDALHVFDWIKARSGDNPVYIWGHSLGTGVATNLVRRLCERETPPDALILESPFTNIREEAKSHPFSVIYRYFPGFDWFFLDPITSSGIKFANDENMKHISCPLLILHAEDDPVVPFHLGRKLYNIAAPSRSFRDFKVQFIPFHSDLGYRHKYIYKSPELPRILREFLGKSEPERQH
The test can be described thus: Inhibition of ABHD12 in mouse brain at 0.01 to 100 uM treated for 30 mins by SDS-PAGE using rhodamine-tagged FP probe. The essentials: as §1

In test [4] the target is T3, Diacylglycerol lipase-alpha (Mus musculus) (UniProt Q6WQJ1).
T3 sequence (whole entry): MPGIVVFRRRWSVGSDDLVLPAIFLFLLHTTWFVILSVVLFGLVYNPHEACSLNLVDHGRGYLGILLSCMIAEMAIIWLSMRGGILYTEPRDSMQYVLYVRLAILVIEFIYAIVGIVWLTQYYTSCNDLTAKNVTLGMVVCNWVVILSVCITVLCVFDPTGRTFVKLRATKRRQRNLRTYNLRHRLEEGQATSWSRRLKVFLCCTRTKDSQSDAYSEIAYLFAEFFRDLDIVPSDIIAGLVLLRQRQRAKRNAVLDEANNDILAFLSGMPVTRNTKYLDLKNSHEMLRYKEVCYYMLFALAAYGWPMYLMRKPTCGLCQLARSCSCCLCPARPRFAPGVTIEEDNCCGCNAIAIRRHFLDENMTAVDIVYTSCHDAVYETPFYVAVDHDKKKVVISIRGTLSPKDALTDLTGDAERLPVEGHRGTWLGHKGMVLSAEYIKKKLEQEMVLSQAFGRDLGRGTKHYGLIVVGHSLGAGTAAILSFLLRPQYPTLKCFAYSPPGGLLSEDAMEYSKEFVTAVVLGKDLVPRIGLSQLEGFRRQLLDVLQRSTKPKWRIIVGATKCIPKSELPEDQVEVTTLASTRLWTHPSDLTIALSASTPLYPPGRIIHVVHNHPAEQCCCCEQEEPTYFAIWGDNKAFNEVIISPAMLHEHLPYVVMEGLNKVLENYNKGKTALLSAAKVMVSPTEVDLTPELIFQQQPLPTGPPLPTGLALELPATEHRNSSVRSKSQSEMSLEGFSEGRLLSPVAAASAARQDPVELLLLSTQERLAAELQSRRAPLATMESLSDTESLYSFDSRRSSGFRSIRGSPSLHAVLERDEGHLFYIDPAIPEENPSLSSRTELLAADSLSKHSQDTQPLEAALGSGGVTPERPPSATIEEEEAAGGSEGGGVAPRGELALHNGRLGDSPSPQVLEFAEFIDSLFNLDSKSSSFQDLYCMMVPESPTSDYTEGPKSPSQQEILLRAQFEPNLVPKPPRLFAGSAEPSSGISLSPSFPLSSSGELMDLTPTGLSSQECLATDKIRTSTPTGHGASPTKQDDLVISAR
The test can be described thus: Inhibition of DAGLalpha in mouse brain assessed as >15 average spectral count at 5 uM treated for 30 mins by ABPP-MudPIT assay.

The target in test [5] is T4, Diacylglycerol lipase-beta (Mus musculus) (UniProt Q91WC9).
T4 sequence (whole entry): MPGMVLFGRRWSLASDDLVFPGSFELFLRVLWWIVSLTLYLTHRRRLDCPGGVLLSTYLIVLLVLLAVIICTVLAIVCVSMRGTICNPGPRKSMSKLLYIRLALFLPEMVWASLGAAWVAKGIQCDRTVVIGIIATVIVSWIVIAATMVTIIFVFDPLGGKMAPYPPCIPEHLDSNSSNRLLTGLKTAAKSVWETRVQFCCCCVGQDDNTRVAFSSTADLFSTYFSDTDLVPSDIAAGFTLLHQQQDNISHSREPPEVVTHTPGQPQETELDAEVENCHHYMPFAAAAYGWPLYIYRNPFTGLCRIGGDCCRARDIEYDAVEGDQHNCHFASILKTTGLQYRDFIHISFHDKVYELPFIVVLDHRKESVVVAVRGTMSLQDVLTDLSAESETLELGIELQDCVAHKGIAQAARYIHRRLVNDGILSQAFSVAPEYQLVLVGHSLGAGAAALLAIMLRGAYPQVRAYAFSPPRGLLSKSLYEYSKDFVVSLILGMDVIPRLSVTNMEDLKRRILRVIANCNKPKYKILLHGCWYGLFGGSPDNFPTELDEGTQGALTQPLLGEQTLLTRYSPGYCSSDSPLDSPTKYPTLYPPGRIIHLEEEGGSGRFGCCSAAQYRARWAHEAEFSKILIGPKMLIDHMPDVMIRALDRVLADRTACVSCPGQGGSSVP
The test can be described thus: Inhibition of DAGLbeta in mouse brain assessed as >15 average spectral count at 5 uM treated for 30 mins by ABPP-MudPIT assay.

Experimental findings from ChEMBL document CHEMBL1151781, “Selectivity of inhibitors of endocannabinoid biosynthesis evaluated by activity-based protein profiling” (Bioorg Med Chem Lett, 2008) are described below.

Calls of active or inactive are those of the source. The rule behind the calls is not given here.

On to `CCCCCCCCCCC[C@@H](C[C@@H]1OC(=O)[C@H]1CCCCCC)OC(=O)[C@H](CC(C)C)NC=O` [ORLISTAT], for which the outcome in test [1], in test [2] and in test [3] was Active. The result in test [4] and in test [5] was inactive.

`O=C(NCCCCCCNC(=O)ON=C1CCCCC1)ON=C1CCCCC1`: the result in test [1], in test [2] and in test [3] was Active. In addition, the result in test [4] and in test [5] was inactive.
